Reference: ChEMBL document CHEMBL4414560, “Goniolanceolatins A-H, Cytotoxic Bis-styryllactones from Goniothalamus lanceolatus” (J Nat Prod, 2019)

How the values were obtained:
SW48 = experiment: Cytotoxicity against human SW48 cells assessed as reduction in cell viability incubated fpr 72 hrs by celltiter-glo luminescent cell viability assay; assay type: functional, cell-based; settings: SW48, 72 h
Procedure, shortened: (§1)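 Cell lines from ATCC, grown in RPMI-1640 with 10% FBS, 100 IU/mL penicillin and 100 μg/mL streptomycin at 37 °C, 5% CO2. Seeded for 24 h, then exposed to compound for 72 h. Viability read by CellTiter-Glo luminescence. IC50 is the concentration killing 50% of cells, reported as mean ± S.D. of at least three independent experiments. Cisplatin-treated cells served for validation.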

HCT-116 = experiment: Cytotoxicity against human HCT116 cells assessed as reduction in cell viability incubated fpr 72 hrs by celltiter-glo luminescent cell viability assay; assay type: functional, cell-based; settings: HCT-116, 72 h; procedure, shortened: as §1
MRC5 = experiment: Cytotoxicity against human MRC5 cells assessed as reduction in cell viability incubated fpr 72 hrs by celltiter-glo luminescent cell viability assay; assay type: cell-based; settings: MRC5, 72 h; procedure, shortened: as §1
A549 = experiment: Cytotoxicity against human A549 cells assessed as reduction in cell viability incubated fpr 72 hrs by celltiter-glo luminescent cell viability assay; assay type: functional, cell-based; settings: A549, 72 h; procedure, shortened: as §1
Caco-2 = experiment: Cytotoxicity against human Caco2 cells assessed as reduction in cell viability incubated fpr 72 hrs by celltiter-glo luminescent cell viability assay; assay type: functional, cell-based; settings: Caco-2, 72 h; procedure, shortened: as §1
NCI-H23 = experiment: Cytotoxicity against human NCI-H23 cells assessed as reduction in cell viability incubated fpr 72 hrs by celltiter-glo luminescent cell viability assay; assay type: functional, cell-based; settings: NCI-H23, 72 h
Procedure, shortened: (§2)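 Lung cancer lines received as gifts from the National Cancer Institute, Selangor, Malaysia, incubated at 37 °C, 5% CO2. Cells plated for 24 h, then drug-exposed for 72 h. Luminescent CellTiter-Glo viability read-out. IC50 is the concentration killing 50% of cells, reported as mean ± S.D. from at least three independent experiments. Cisplatin-treated cells used for validation.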

HCC 2998 = experiment: Cytotoxicity against human HCC2998 cells assessed as reduction in cell viability incubated fpr 72 hrs by celltiter-glo luminescent cell viability assay; assay type: functional, cell-based; settings: HCC 2998, 72 h; procedure, shortened: as §1
CCD-841CoN = experiment: Cytotoxicity against human CCD-841-CoN cells assessed as reduction in cell viability incubated fpr 72 hrs by celltiter-glo luminescent cell viability assay; assay type: cell-based
Procedure, shortened: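 Noncancerous colorectal CCD 841 CoN cells kept in DMEM with 20% FBS, 100 IU/mL penicillin and 100 μg/mL streptomycin at 37 °C, 5% CO2. Plated 24 h, then treated 72 h. Viability by CellTiter-Glo luminescence. IC50 is the 50%-kill concentration, given as mean ± S.D. from at least three independent experiments. Cisplatin used for validation.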

NCI-H1299 = experiment: Cytotoxicity against human NCI-H1299 cells assessed as reduction in cell viability incubated fpr 72 hrs by celltiter-glo luminescent cell viability assay; assay type: functional, cell-based; settings: NCI-H1299, 72 h; procedure, shortened: as §2
Calu-1 = experiment: Cytotoxicity against human Calu1 cells assessed as reduction in cell viability incubated fpr 72 hrs by celltiter-glo luminescent cell viability assay; assay type: functional, cell-based; settings: Calu-1, 72 h; procedure, shortened: as §1

SMILES	IC50 (SW48) [µM]	IC50 (HCT-116) [µM]	IC50 (MRC5) [µM]	IC50 (A549) [µM]	IC50 (Caco-2) [µM]	IC50 (NCI-H23) [µM]	IC50 (HCC 2998) [µM]	IC50 (CCD-841CoN) [µM]	IC50 (NCI-H1299) [µM]	IC50 (Calu-1) [µM]
CC(=O)O[C@@H](c1ccccc1)[C@@H](O[C@@H]1[C@@H]2C[C@@H](CC(=O)O2)O[C@H]1c1ccccc1)[C@@H]1CC=CC(=O)O1	> 10	9.5	> 100	> 10	> 10	9.3	> 10	> 100	> 10	> 10
O=C1C=CC[C@@H]([C@H](O)[C@H](O[C@@H](c2ccccc2)[C@@H](O)[C@@H]2CC=CC(=O)O2)c2ccccc2)O1	4.1	5.9	> 100	7.8	> 10	3.2	2.9	> 100	7.1	5.4
O=C1C=CC[C@@H]([C@H](O)[C@@H](O[C@H]([C@@H]2CC=CC(=O)O2)[C@@H](O)c2ccccc2)c2ccccc2)O1	5.5	8	> 100	> 10	> 10	5.2	> 10	> 100	9.5	7.5
CC(=O)O[C@@H]([C@@H]1CC=CC(=O)O1)[C@H](O[C@@H](c1ccccc1)[C@@H](O)[C@@H]1CC=CC(=O)O1)c1ccccc1	4.1	4.1	> 100	6.4	7	2.6	> 10	> 100	4.6	2.2
